Data as given in ChEMBL document CHEMBL4152346, “Sulfonamido-2-arylbenzoxazole GroEL/ES Inhibitors as Potent Antibacterials against Methicillin-Resistant Staphylococcus aureus (MRSA)” (J Med Chem, 2018).
pEC50, pIC50, pKd: −log10 of the molar value. Activity calls are given as the source filed them. No cut-off for these calls is given here.

What was measured:
Staphylococcus aureus [1] = test: Antibacterial activity against multidrug resistant Staphylococcus aureus ATCC BAA-44 after 6 to 8 hrs; assay type: functional, organism-based
[2] = Cytotoxicity against human THLE3 cells after 48 hrs by Alamar blue assay; assay type: cell-based
Method in brief: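 THLE-3 cells, grown in BEBM with the BEGM kit and 10% FBS, were seeded at 1,500 cells/well and allowed 24 h at 37°C, 5% CO2. Compounds were then added at 100 µM to 46 nM final (3-fold steps, 0.1% DMSO) for 48 h. […] CC50 is the log-average of at least triplicate runs.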

[3] = Selectivity index, ratio of CC50 for human THLE3 cells to EC50 for multidrug resistant Staphylococcus aureus ATCC BAA-44; assay type: toxicity; details: read-out: Ratio CC50/EC50
E. coli GroEL/ES [4] = molecular target: T1, E. coli GroEL/ES (Escherichia coli, UniProt P0A6F5); test: Inhibition of Escherichia coli GroEL expressed in Escherichia coliDH5alpha/Escherichia coli GroES expressed in Escherichia coli BL21 (DE3) assessed as reduction in GroEL/GroES-mediated denatured MDH refolding by measuring MDH enzyme activity using sodium mesoxalate as substrate after 20 to 40 mins by spectrometric analysis
Method in brief: (§1)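 Coupled refolding assay: denatured rhodanese or MDH refolded by GroEL/ES (50 nM GroEL tetradecamer, 700 nM subunits), read-out via enzymatic activity of refolded substrate; counter-screened against native enzyme activity. IC₅₀ as back-calculated mean of log-transformed replicate values.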

E. coli GroEL/ES [5] = molecular target: T1, E. coli GroEL/ES; test: Inhibition of Escherichia coli GroEL expressed in Escherichia coli DH5alpha/Escherichia coli GroES expressed in Escherichia coli BL21 (DE3) assessed as reduction in GroEL/GroES-mediated denatured rhodanese refolding by measuring rhodanese enzyme activity after 45 mins by spectrometric analysis; method in brief: as §1
HSP60/HSP10 = HSP60/HSP10 (Homo sapiens, UniProt P10809); test: Inhibition of human N-terminal octa-His-tagged HSP60 expressed in Escherichia coli Rosetta(DE3) pLysS/human HSP10 expressed in Escherichia coli Rosetta(DE3) assessed as reduction in HSP60/HSP10-mediated denatured MDH refolding by measuring MDH enzyme activity using sodium mesoxalate as substrate after 40 to 60 mins by spectrometric analysis
Method in brief: (§2)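 Chaperonin-mediated refolding of denatured MDH, coupled to MDH enzymatic activity as the reporter. Human HSP60/10 (HSP60 without its 26-residue mitochondrial signal peptide) or E. coli GroEL/ES was used, with GroEL tetradecamer at 50 nM (700 nM subunits) during the refolding cycle. IC50s from replicate dose-response curves were averaged as logs after ROUT outlier removal.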

[6] = molecular target: T2, Thiosulfate sulfurtransferase (Homo sapiens, UniProt Q16762); test: Inhibition of refolded rhodanese (unknown origin) preincubated with Escherichia coli GroEL/GroES for 60 mins by measuring […] after 20 to 40 mins by spectrometric analysis
T2 sequence (Q16762 whole entry): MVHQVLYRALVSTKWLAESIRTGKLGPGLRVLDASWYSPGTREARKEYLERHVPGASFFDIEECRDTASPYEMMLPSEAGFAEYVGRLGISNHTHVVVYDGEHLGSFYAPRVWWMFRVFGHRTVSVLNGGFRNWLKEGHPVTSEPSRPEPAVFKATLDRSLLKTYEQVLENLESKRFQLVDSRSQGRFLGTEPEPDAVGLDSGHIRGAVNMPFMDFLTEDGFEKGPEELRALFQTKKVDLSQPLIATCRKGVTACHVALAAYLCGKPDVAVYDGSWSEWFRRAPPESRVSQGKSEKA

[7] = Inhibition of refolded MDH (unknown origin) preincubated with Escherichia coli GroEL/GroES for 45 mins using sodium mesoxalate as substrate by spectrometric analysis; set-up: species or system Homo sapiens; method in brief: as §2
Staphylococcus aureus [8] = test: Antibacterial activity against multidrug resistant Staphylococcus aureus ATCC BAA-44 at >100 uM passaged for 12 days in fresh liquid media supplemented with compound followed by re-culturing for 24 hrs on agar and another 24 hrs in liquid medium; assay type: functional, organism-based
Method in brief: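 After 12-day serial passage under compound, resistant culture regrown without inhibitor 24 h on agar then 24 h in liquid medium, then retested for growth inhibition; % growth inhibition averaged (±SD) from 4 replicates.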

[9] = Binding affinity to Escherichia coli GroEL expressed in Escherichia coli DH5alpha by ITC assay
Method in brief: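 ITC at 20°C: 400 µM GroEL (monomer) in syringe titrated into 50 µM compound in cell, matched buffer 20 mM HEPES pH 7.4, 50 mM KCl, 10 mM MgCl₂, 1% DMSO; 0.4 µL first injection discarded, then 2.0 µL injections at 3-min intervals, 600 rpm. Single-site fit gave Kd, n, ΔH, ΔS; five or six replicates.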

Staphylococcus aureus [10] = test: Antibacterial activity against multidrug resistant Staphylococcus aureus ATCC BAA-44 at >100 uM passaged for 12 days in fresh liquid media supplemented with compound; assay type: functional, organism-based

T1 sequence (P0A6F5 whole entry, looked up): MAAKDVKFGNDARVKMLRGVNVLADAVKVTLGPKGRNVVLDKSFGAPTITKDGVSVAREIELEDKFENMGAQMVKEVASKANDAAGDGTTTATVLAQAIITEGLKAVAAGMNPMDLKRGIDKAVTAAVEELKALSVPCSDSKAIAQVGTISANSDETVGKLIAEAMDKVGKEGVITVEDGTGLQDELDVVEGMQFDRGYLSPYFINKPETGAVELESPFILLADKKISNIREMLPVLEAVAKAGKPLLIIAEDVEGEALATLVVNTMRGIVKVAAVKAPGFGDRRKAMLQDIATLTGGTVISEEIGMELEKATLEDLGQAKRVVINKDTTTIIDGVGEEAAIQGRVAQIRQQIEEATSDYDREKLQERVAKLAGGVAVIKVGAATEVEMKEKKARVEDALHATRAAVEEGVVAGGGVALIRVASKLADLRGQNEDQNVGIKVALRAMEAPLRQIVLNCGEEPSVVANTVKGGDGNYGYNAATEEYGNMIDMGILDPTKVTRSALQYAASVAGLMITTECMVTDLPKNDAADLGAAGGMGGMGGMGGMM
Chain of HSP60/HSP10 (P10809 whole entry): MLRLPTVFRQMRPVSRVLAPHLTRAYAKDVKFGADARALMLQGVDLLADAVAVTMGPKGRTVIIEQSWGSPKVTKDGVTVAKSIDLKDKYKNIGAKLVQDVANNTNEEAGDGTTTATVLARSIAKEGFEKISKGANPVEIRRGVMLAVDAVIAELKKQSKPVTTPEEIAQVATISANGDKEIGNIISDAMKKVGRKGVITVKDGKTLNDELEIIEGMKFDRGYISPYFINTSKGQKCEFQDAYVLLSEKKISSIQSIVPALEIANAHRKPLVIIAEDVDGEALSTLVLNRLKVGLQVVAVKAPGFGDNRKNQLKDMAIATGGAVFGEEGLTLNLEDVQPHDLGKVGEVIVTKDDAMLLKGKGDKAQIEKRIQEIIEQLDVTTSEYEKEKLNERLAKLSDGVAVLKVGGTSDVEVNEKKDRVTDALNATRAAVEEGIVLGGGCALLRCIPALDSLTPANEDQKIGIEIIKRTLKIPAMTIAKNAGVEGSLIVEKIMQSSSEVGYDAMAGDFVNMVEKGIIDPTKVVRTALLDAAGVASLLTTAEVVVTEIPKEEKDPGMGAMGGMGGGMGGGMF
Chain of HSP60/HSP10 (P61604 whole entry, further chain): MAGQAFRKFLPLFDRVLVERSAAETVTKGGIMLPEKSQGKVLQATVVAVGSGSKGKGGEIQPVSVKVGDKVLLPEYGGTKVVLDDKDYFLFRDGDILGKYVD

Structure (SMILES) | pEC50 (Staphylococcus aureus [1]) | CC50 at 48 h [2] | selectivity ratio [3] | pIC50 (E. coli GroEL/ES [4]) | pIC50 (E. coli GroEL/ES [5]) | pIC50 (HSP60/HSP10) | pIC50 [6] | pIC50 [7] | Activity (Staphylococcus aureus [8]) | pKd [9] | Activity (Staphylococcus aureus [10])
O=[N+]([O-])c1cc(S(=O)(=O)Nc2ccc(-c3nc4cc(NS(=O)(=O)c5ccc(Cl)s5)ccc4o3)cc2)ccc1Cl | 5.77 | 17000 nM | 10 | 5.82 | 5.70 | 5.68 | 4.28 | 4.47 | Active |  | 
NCc1ccc(S(=O)(=O)Nc2ccc(-c3nc4cc(NS(=O)(=O)c5ccc(Cl)s5)ccc4o3)cc2)cc1 | 4.72 |  |  | 5.89 | 5.49 |  |  |  |  | 7.44 | Active
